Source: ChEMBL document CHEMBL2040825, “Synthesis and cytotoxicity of 3,4-disubstituted-5-(3,4,5-trimethoxyphenyl)-4H-1,2,4-triazoles and novel 5,6-dihydro-[1,2,4]triazolo[3,4-b][1,3,4]thiadiazole derivatives bearing 3,4,5-trimethoxyphenyl moiety” (Bioorg Med Chem Lett, 2012)

Assays:
Format in all cases: functional, cell-based
HepG2 = experiment: Cytotoxicity against human HepG2 cells after 48 hrs by MTT assay; details: HepG2, 48 h
In short: (§1)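 Cells grown in DMEM with 10% FBS and passaged by trypsinization at 70-80% confluence. Seeding density was 8 × 10^4 cells/well for MKN45, HT-29 and MCF-7 and 5 × 10^4 cells/well for HepG2, then 24 h attachment at 37 °C. Compounds from 10 mM DMSO stock were diluted in medium and applied for 48 h at 37 °C, with 0.1% DMSO as negative control.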

MKN-45 = experiment: Cytotoxicity against human MKN45 cells after 48 hrs by MTT assay; details: MKN-45, 48 h; in short: as §1
HT-29 = experiment: Cytotoxicity against human HT-29 cells after 48 hrs by MTT assay; details: HT-29, 48 h; in short: as §1
MCF7 = experiment: Cytotoxicity against human MCF7 cells after 48 hrs by MTT assay; details: MCF7, 48 h; in short: as §1

COc1ccc(C2(CC(=O)c3ccc(C)cc3)Nn3c(nnc3-c3cc(OC)c(OC)c(OC)c3)S2)c(OC)c1 (stereo not given) gave an IC50 (HepG2) of 3.17 µM, an IC50 (MKN-45) of 13.8 µM and an IC50 (HT-29) of 66.8 µM. For the same compound, the IC50 (MCF7) was 10.9 µM.
For COc1ccc(/C=N/n2c(SCc3ccccc3)nnc2-c2cc(OC)c(OC)c(OC)c2)c(OC)c1, the IC50 (HepG2) was 60.9 µM, the IC50 (MKN-45) was 49 µM and the IC50 (HT-29) was over 200 µM. It also gave an IC50 (MCF7) of 153 µM.
COc1ccc(/C=N/n2c(SCc3ccccc3Cl)nnc2-c2cc(OC)c(OC)c(OC)c2)c(OC)c1 gave an IC50 (HepG2) of over 200 µM, an IC50 (MKN-45) of over 200 µM and an IC50 (HT-29) of over 200 µM. The IC50 (MCF7) was 63.7 µM.
Work on COc1cccc2c1C(=O)c1c(O)c3c(c(O)c1C2=O)C[C@@](O)(C(=O)CO)C[C@@H]3O[C@H]1C[C@H](N)[C@H](O)[C@H](C)O1 [DOXORUBICIN] yielded an IC50 (HepG2) of 5.57 µM and an IC50 (MKN-45) of 0.168 µM.
Work on COc1cc(-c2nnc3n2NC(CC(=O)c2ccc(C)cc2)(c2ccccc2)S3)cc(OC)c1OC (stereo not given) yielded an IC50 (HepG2) of 0.58 µM, an IC50 (MKN-45) of 7.47 µM and an IC50 (HT-29) of 151 µM. It also gave an IC50 (MCF7) of over 200 µM.
CCOC(=O)CSc1nnc(-c2cc(OC)c(OC)c(OC)c2)n1/N=C/c1ccc(OC)cc1OC was tested, and the IC50 (HepG2) was over 200 µM, the IC50 (MKN-45) was over 200 µM and the IC50 (HT-29) was over 200 µM. For the same compound, the IC50 (MCF7) was over 200 µM.
With CCOC(=O)CC1(c2ccccc2)Nn2c(nnc2-c2cc(OC)c(OC)c(OC)c2)S1 (stereo not given) the IC50 (HepG2) was over 200 µM, the IC50 (MKN-45) was over 200 µM and the IC50 (HT-29) was over 200 µM. It also gave an IC50 (MCF7) of over 200 µM.
COc1cc(-c2nnc(SCc3ccccc3)n2/N=C/c2ccccc2)cc(OC)c1OC gave an IC50 (HepG2) of over 200 µM, an IC50 (MKN-45) of over 200 µM and an IC50 (HT-29) of over 200 µM. The IC50 (MCF7) was over 200 µM.
COc1cc(-c2nnc(SC)n2/N=C/c2ccccc2)cc(OC)c1OC was tested, and the IC50 (HepG2) was over 200 µM, the IC50 (MKN-45) was 28.5 µM and the IC50 (HT-29) was over 200 µM. The IC50 (MCF7) was over 200 µM.
Compound COc1cc(-c2nnc(SCc3ccc(F)cc3)n2/N=C/c2ccccc2)cc(OC)c1OC has an IC50 (HepG2) of over 200 µM, an IC50 (MKN-45) of over 200 µM and an IC50 (HT-29) of over 200 µM. For the same compound, the IC50 (MCF7) was over 200 µM.
Compound COc1ccc(/C=N/n2c(SCc3ccc(F)cc3)nnc2-c2cc(OC)c(OC)c(OC)c2)c(OC)c1 has an IC50 (HepG2) of over 200 µM, an IC50 (MKN-45) of over 200 µM and an IC50 (HT-29) of 126 µM. It also gave an IC50 (MCF7) of over 200 µM.
In the case of COc1ccc(/C=N/n2c(SC)nnc2-c2cc(OC)c(OC)c(OC)c2)c(OC)c1, the IC50 (HepG2) is reported as over 200 µM, the IC50 (MKN-45) is reported as over 200 µM and the IC50 (HT-29) is reported as 144 µM. It also gave an IC50 (MCF7) of over 200 µM.
COc1cc(-c2nnc(SCc3ccccc3Cl)n2/N=C/c2ccccc2)cc(OC)c1OC was tested, and the IC50 (HepG2) was 31.7 µM, the IC50 (MKN-45) was over 200 µM and the IC50 (HT-29) was over 200 µM. The IC50 (MCF7) was over 200 µM.
